Among the data in ChEMBL document CHEMBL1138715, “Isoxazole-3-hydroxamic acid derivatives as peptide deformylase inhibitors and potential antibacterial agents” (Bioorg Med Chem Lett, 2004) are IC50 and MIC values, retold here.

In general, IC50 refers to the midpoint of a concentration-inhibition curve. By MIC is commonly meant the smallest concentration in the dilution series that meets the test's criterion for growth inhibition. Read a low MIC as a more susceptible organism.

The structures appear in SMILES notation. Converted amounts (≈) assume the structure as drawn. Some results are limits rather than exact numbers.

Assay type in all cases: functional
Test [1] has as its system Staphylococcus aureus. As to the kind of experiment: In vitro inhibitory activity against Staphylococcus aureus. The essentials:
(§1)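 Enzyme inhibition of peptide deformylase (PDF) from E. coli or S. aureus, in vitro. IC50 reported in µM as the mean of three experiments.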

Test [2] concerns Escherichia coli. In words: In vitro antibacterial activity against Escherichia coli wild type EC-ATCC-25922. In outline:
(§2)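 MIC, the lowest inhibiting concentration in µg/mL, determined in liquid culture by NCCLS standard dilution susceptibility conditions for aerobically growing bacteria. EC-ATCC-25922 is wild-type E. coli; EC-DC2 is a hyperpermeable E. coli strain.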

For test [3], the system named is Escherichia coli. In words: In vitro antibacterial activity against Escherichia coli mutant strain EC-AH547. In outline:
(§3)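 MICs in µg/mL, determined by dilution susceptibility testing in liquid culture under NCCLS standard conditions for aerobically growing bacteria. Strains: EC-AH547, a tolC E. coli mutant with reduced efflux-pump activity; SA-101, a multiresistant S. aureus; SA-ATCC-25923, wild-type S. aureus.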

For test [4], the system named is Escherichia coli. As to the kind of experiment: In vitro antibacterial activity against Escherichia coli hyperpermeable strain EC-DC2. The essentials: as §2
Test [5] has as its system Staphylococcus aureus. As to the kind of experiment: In vitro antibacterial activity against Staphylococcus aureus wild type SA-ATCC-25923. The essentials: as §3
Test [6] relates to Staphylococcus aureus. As to the kind of experiment: In vitro antibacterial activity against Staphylococcus aureus multi-resistant strain SA-101. The essentials: as §3
Test [7] deals with Escherichia coli. As to the kind of experiment: In vitro inhibitory activity against Escherichia coli. The essentials:
as §1

`CC(C)c1ccccc1S(=O)(=O)Cc1cc(C(=O)NO)no1` returned a concentration for half-maximal inhibition (IC50) in the test on Staphylococcus aureus [1] of 3.4 µM.
On to `COc1cccc(SCc2cc(C(=O)NO)no2)c1`, for which the MIC against Escherichia coli [2] is above 128 µg/mL; in the test with Escherichia coli [3] it was 128 µg/mL (≈ 457 µM); in the test with Escherichia coli [4] it was 128 µg/mL (≈ 457 µM); with Staphylococcus aureus [5], above 128 µg/mL. The compound further returned a 50% inhibitory concentration (IC50) in the test with Staphylococcus aureus [1] of 2.2 µM.
`O=C(NO)c1cc(CSc2ccc(Cl)c(Cl)c2)on1`: the MIC with Escherichia coli [2] is above 128 µg/mL; against Escherichia coli [3], 16 µg/mL (≈ 50.1 µM); against Staphylococcus aureus [6], 128 µg/mL (≈ 401 µM); in the test on Escherichia coli [4], 32 µg/mL (≈ 100 µM); with Staphylococcus aureus [5] it was 128 µg/mL (≈ 401 µM). Besides, in the test with Staphylococcus aureus [1], the IC50 worked out at 2 µM.
The compound `CC(=O)Nc1ccc(SCc2cc(C(=O)NO)no2)cc1` yielded an IC50 with Staphylococcus aureus [1] of 42 µM.
In the test on Staphylococcus aureus [1], `O=C(NO)c1cc(CSc2ccccc2Br)on1` displayed a 50% inhibitory concentration (IC50) of 4.9 µM.
`COc1ccc(SCc2cc(C(=O)NO)no2)cc1` returned a concentration for half-maximal inhibition (IC50) in the test with Staphylococcus aureus [1] of 24 µM.
Compound `O=C(NO)c1cc(CS(=O)(=O)c2cccc(Cl)c2)on1` displayed an IC50 with Staphylococcus aureus [1] of 1.7 µM.
Still for that read-out and setting: as for `O=C(NO)c1cc(CSc2cccc(Br)c2)on1`, the figure is 2 µM; as for `O=C(NO)c1cc(CSCc2cccc(C(F)(F)F)c2)on1`, 2.2 µM; as for `O=C(NO)c1cc(CSc2ccc(C(F)(F)F)cc2)on1`, 8.7 µM.
Take `Cc1cc(C)c(SCc2cc(C(=O)NO)no2)c(C)c1`: in the test on Staphylococcus aureus [1], half-maximal inhibition (IC50) required 37.7 µM. This IC50 lies about 4.3-fold higher than the previous one.
On to `Cc1ccc([S+]([O-])Cc2cc(C(=O)NO)no2)cc1` (stereo not given), for which half-maximal inhibition with Staphylococcus aureus [1] (IC50) was put at 0.9 µM.
As to `O=C(NO)c1cc(CSc2ccccc2Cl)on1`, the IC50 in the test with Staphylococcus aureus [1] is 3.8 µM.
Compound `O=C(NO)c1cc(CSc2ccc(F)cc2)on1` registered an IC50 in the test on Staphylococcus aureus [1] of 1.5 µM.
With `O=C(NO)c1cc(CSc2ccc(Cl)cc2)on1`, the MIC was 128 µg/mL (≈ 450 µM) in the test on Escherichia coli [2], 64 µg/mL (≈ 225 µM) with Escherichia coli [3], 32 µg/mL (≈ 112 µM) against Escherichia coli [4] and above 128 µg/mL against Staphylococcus aureus [5]. Also, the IC50 in the test with Staphylococcus aureus [1] came out at 1.3 µM.
`Cc1ccc(SCc2cc(C(=O)NO)no2)cc1` showed a 50% inhibitory concentration (IC50) with Staphylococcus aureus [1] of 4 µM.
Turning to `Cc1ccc(S(=O)(=O)Cc2cc(C(=O)NO)no2)cc1`, the IC50 in the test on Staphylococcus aureus [1] worked out at 1.4 µM; with Escherichia coli [7] it was 11.5 µM.
With `O=C(NO)c1cc(CS(=O)(=O)c2ccc(Cl)cc2)on1`, in the test with Staphylococcus aureus [1], half-maximal inhibition (IC50) required 0.8 µM.
Consider `O=C(NO)c1cc(CSc2cccc(Cl)c2)on1`, for which the MIC was above 128 µg/mL in the test on Escherichia coli [2], 64 µg/mL (≈ 225 µM) against Escherichia coli [3], 32 µg/mL (≈ 112 µM) against Escherichia coli [4] and above 128 µg/mL against Staphylococcus aureus [5]. For the same compound, in the test on Staphylococcus aureus [1], the IC50 is 2.3 µM.
On to `COc1cccc(S(=O)(=O)Cc2cc(C(=O)NO)no2)c1`, for which the half-maximal inhibitory concentration (IC50) in the test with Staphylococcus aureus [1] turned out to be 6.5 µM.
The compound `CC(C)c1ccccc1SCc1cc(C(=O)NO)no1` gave a half-inhibitory concentration (IC50) in the test on Staphylococcus aureus [1] of 7.6 µM. The IC50 values of the last two compounds are within 1.5-fold of each other.
With `O=C(NO)c1cc(CSc2ccccc2C(F)(F)F)on1`, the IC50 in the test with Staphylococcus aureus [1] came out at 9.3 µM.
